Read-outs that look alike come from different tables or passages of the source. Each block holds one compound with its values, some of them ahead of it.
Key:
[1] = target: T1, hMC4R (Homo sapiens, UniProt P32245); format: cell-based
[2] = target: T1, hMC4R; test: PRESTO-Tango β-arrestin2 recruitment assay, HTLA cells transfected with hMC4R; format: cell-based
[3] = target: T1, hMC4R; test: AlphaScreen cAMP Schild analysis, inhibition of NDP-MSH agonist stimulation; format: cell-based; conditions: antagonism of NDP-MSH, pA2 = −log(Ki)
Outline: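 HEK293 cells stably expressing Flag-tagged hMC4R (calcium phosphate transfection, G418 selection), lifted with Versene, 10,000 cells/well in HBSS stimulation buffer (0.5 mM IBMX, 5 mM HEPES, 0.1% BSA, pH 7.4).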

[4] = target: mMC4R-NanoLuc and mMC4R-HaloTag homodimer (Mus musculus, UniProt P56450); test: NanoBRET ligand-induced response of the mMC4R homodimer; format: cell-based
Chain of mMC4R-NanoLuc and mMC4R-HaloTag homodimer (P56450 whole entry): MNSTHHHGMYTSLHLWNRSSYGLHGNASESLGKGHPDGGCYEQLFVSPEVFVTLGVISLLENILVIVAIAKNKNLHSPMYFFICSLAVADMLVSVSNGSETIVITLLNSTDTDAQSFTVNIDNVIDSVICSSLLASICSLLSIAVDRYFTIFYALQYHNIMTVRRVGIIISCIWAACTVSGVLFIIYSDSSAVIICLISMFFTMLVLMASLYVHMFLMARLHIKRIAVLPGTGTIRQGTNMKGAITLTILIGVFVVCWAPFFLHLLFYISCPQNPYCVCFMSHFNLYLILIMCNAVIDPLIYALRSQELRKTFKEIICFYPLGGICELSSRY
Chain of mMC4R-NanoLuc and mMC4R-HaloTag homodimer (P56450 whole entry): as above

[5] = target: human melanocortin-4 receptor (hMC4R-Flag) (human) (UniProt P32245)
Chain of human melanocortin-4 receptor (hMC4R-Flag) (human) (P32245 whole entry): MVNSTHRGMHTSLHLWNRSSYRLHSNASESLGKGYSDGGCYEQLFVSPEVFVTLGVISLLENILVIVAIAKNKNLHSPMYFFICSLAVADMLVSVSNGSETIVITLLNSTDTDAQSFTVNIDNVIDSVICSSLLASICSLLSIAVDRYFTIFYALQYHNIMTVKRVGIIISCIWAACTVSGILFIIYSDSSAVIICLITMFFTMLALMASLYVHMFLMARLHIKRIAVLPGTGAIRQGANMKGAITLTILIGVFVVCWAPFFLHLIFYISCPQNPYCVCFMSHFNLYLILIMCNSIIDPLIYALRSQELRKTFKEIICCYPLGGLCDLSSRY

[6] = system: hMC4R; conditions: 1 µM, not significant; cited from earlier work

T1 sequence (P32245 whole entry): as above

Compound: CC(=O)NCCCOCCOCCOCCCNC(=O)COCC(=O)N[C@@H](Cc1c[nH]cn1)C(=O)N[C@H](Cc1ccccc1)C(=O)N[C@@H](CCCNC(=N)N)C(=O)N[C@@H](Cc1c[nH]c2ccccc12)C(N)=O [CJL-1–116]
- EC50 [1]: 2 ± 0.3 nM
- EC50 [2]: 140 ± 70 nM
- fold increase in β-arrestin recruitment potency compared to CJL-1–14 ([2]; hMC4R): < 3 fold

Compound: Ac-His-DNal(2ʹ)-Arg-Trp-NH2 [CJL-1–80]
- pA2 (Schild analysis) [3]: 7.82±0.03
- change in BRET signal from basal levels ([4]; 10^−5, 10^−7 and 10^−9 M): no significant changes
- cAMP signaling, % of maximal signal at 10 µM compared to control NDP-MSH maximal signal ([1]; hMC4R, at 10 µM): 50%
- β-Arrestin recruitment, % of maximal signal at 10 µM compared to control NDP-MSH maximal signal ([2]; hMC4R): 30% at 10 µM
- β-Arrestin recruitment, % of maximal signal at 10 µM compared to control NDP-MSH maximal signal ([2]; hMC4R, listed as Ac-His-DNal(2ʹ)-Arg-Trp-NH2): 30%

Compound: NDP-MSH (peptide)
- cAMP signaling EC50 (AlphaScreen, HEK293 cells stably expressing hMC4R) [5]: 0.06 nM

Compound: α-MSH [reference compound]
- decrease of mean BRET signal compared to basal BRET signal [6]: approximately 20%
- reduction in BRET signal compared to basal signal ([4]; ligand at 10 µM): 15%

Further lines, results first:

- cAMP pharmacology ([1]; hMC4R): single digit nanomolar potent agonists
Compound: CC(=O)N[C@@H](Cc1c[nH]cn1)C(=O)N[C@H](Cc1ccc2ccccc2c1)C(=O)N[C@@H](CCCNC(=N)N)C(=O)N[C@@H](Cc1c[nH]c2ccccc12)C(=O)N1CCC[C@H]1C(=O)NCC(=O)N1CCC[C@H]1C(=O)NCC(=O)N1CCC[C@H]1C(=O)NCC(=O)N1CCC[C@H]1C(=O)NCC(=O)N1CCC[C@H]1C(=O)NCC(=O)N1CCC[C@H]1C(=O)NCC(=O)N[C@@H](Cc1c[nH]cn1)C(=O)N[C@H](Cc1ccccc1)C(=O)N[C@@H](CCCNC(=N)N)C(=O)N[C@@H](Cc1c[nH]c2ccccc12)C(N)=O [CJL-1–63]

- cAMP pharmacology ([1]; hMC4R): single digit nanomolar potent agonists
Compound: CC(=O)N[C@@H](Cc1c[nH]cn1)C(=O)N[C@H](Cc1ccc2ccccc2c1)C(=O)N[C@@H](CCCNC(=N)N)C(=O)N[C@@H](Cc1c[nH]c2ccccc12)C(=O)NCCCOCCOCCOCCCNC(=O)COCC(=O)NCCCOCCOCCOCCCNC(=O)COCC(=O)N[C@@H](Cc1c[nH]cn1)C(=O)N[C@H](Cc1ccccc1)C(=O)N[C@@H](CCCNC(=N)N)C(=O)N[C@@H](Cc1c[nH]c2ccccc12)C(N)=O [CJL-5–74]

- cAMP signaling EC50 (AlphaScreen, HEK293 cells stably expressing hMC4R) [5]: 0.03 nM
Compound: MTII (peptide)

From publication PMC6226371 (Journal of medicinal chemistry, 2018)
